The test system of data set [1] is Rattus norvegicus. Briefly: Increase in cholesterol level in Wistar rat liver at 406 umol/kg/day administered through diet for 10 days. The format is ADME, organism-based. The settings on record: in vivo, po, 240 h.
In data set [2] the test system is Rattus norvegicus. Briefly: Increase in liver weight in Wistar rat at 400 umol/kg/day administered through diet for 4 days. The settings on record: in vivo, po, 96 h. The data set is classed as ADME, organism-based.
Data set [3] has as its system Rattus norvegicus. Kind of data set: Hypolipidemic activity in Wistar rat assessed as reduction in plasma cholesterol level at 400 umol/kg/day administered through diet for 4 days. The data set is classed as functional. As to conditions: 96 h. An outline of the steps:
(§1)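 Young male Wistar rats, 170-190 g at start, in groups of six, given compound mixed into Purina Lab Chow ad libitum for 4 or 10 days as stated. Daily dose was calculated from food consumption and body weight. Plasma was taken by cardiac puncture at the end and cholesterol measured by automated procedure. Results are % reduction versus a concurrent untreated control group, with Student's t test.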

Data set [4] deals with Rattus norvegicus. Kind of data set: Increase in cholesterol level in Wistar rat liver at 400 umol/kg/day administered through diet for 4 days. As to conditions: in vivo, po, 96 h. The data set is classed as ADME, organism-based.
Data set [5] concerns Rattus norvegicus. Briefly: Hypolipidemic activity in Wistar rat assessed as reduction in plasma triglyceride level at 406 umol/kg/day administered through diet for 10 days. The data set is classed as functional. The settings on record: 240 h.
Data set [6] has as its system Rattus norvegicus. Briefly: Hypolipidemic activity in Wistar rat assessed as reduction in plasma triglyceride level at 400 umol/kg/day administered through diet for 4 days. The data set is classed as functional. As to conditions: 96 h.
Data set [7] has as its system Rattus norvegicus. Kind of data set: Hypolipidemic activity in Wistar rat assessed as reduction in plasma cholesterol level at 406 umol/kg/day administered through diet for 10 days. The data set is classed as functional. The settings on record: 240 h. An outline of the steps:
as §1

Data set [8] deals with Rattus norvegicus. Kind of data set: Increase in liver weight in Wistar rat at 406 umol/kg/day administered through diet for 10 days. The format is ADME, organism-based. The settings on record: in vivo, po, 240 h.
Data set [9] deals with Rattus norvegicus. Kind of data set: Increase in liver weight in Wistar rat at 381 umol/kg/day administered through diet for 4 days. The format is ADME, organism-based. As to conditions: in vivo, po, 96 h.
For data set [10], the system named is Rattus norvegicus. Briefly: Hypolipidemic activity in Wistar rat assessed as reduction in plasma cholesterol level at 381 umol/kg/day administered through diet for 4 days. The format is functional. The settings on record: 96 h. An outline of the steps:
as §1

For data set [11], the system named is Rattus norvegicus. Kind of data set: Hypolipidemic activity in Wistar rat assessed as reduction in plasma triglyceride level at 381 umol/kg/day administered through diet for 4 days. The format is functional. As to conditions: 96 h. An outline of the steps:
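Young male Wistar rats (170-190 g initial weight), groups of six, fed test compound mixed into Purina Lab Chow ad libitum; daily dose calculated from food consumption and body weight. Bled by cardiac puncture at end of treatment; plasma triglycerides measured by automated procedure. Results given as percent reduction versus a simultaneous untreated control group, with significance by Student's t test.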

The test system of data set [12] is Rattus norvegicus. Kind of data set: Hypolipidemic activity in Wistar rat assessed as reduction in plasma cholesterol level at 423 umol/kg/day administered through diet for 4 days. The format is functional. As to conditions: 96 h. An outline of the steps: (§2)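 Young male Wistar rats, 170-190 g initial weight, groups of six, given compound mixed thoroughly into Purina Lab Chow ad libitum for 4 or 10 days as stated. Daily dose calculated from food consumption and body weight. Bled by cardiac puncture at end of treatment; plasma cholesterol measured by automated procedure. Expressed as percent reduction versus simultaneous untreated control group; Student's t test.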

Data set [13] has as its system Rattus norvegicus. Briefly: Hypolipidemic activity in Wistar rat assessed as reduction in plasma triglyceride level at 423 umol/kg/day administered through diet for 4 days. The format is functional. As to conditions: 96 h.
Data set [14] relates to Rattus norvegicus. Kind of data set: Increase in liver weight in Wistar rat at 423 umol/kg/day administered through diet for 4 days. The format is ADME, organism-based. As to conditions: in vivo, po, 96 h.
Data set [15] deals with Rattus norvegicus. Kind of data set: Hypolipidemic activity in Wistar rat assessed as reduction in plasma triglyceride level at 524 umol/kg/day administered through diet for 4 days. The format is functional. As to conditions: 96 h.
The test system of data set [16] is Rattus norvegicus. Briefly: Hypolipidemic activity in Wistar rat assessed as reduction in plasma cholesterol level at 524 umol/kg/day administered through diet for 4 days. The format is functional. The settings on record: 96 h. An outline of the steps: as §2
Data set [17] has as its system Rattus norvegicus. Briefly: Increase in liver weight in Wistar rat at 524 umol/kg/day administered through diet for 4 days. As to conditions: in vivo, po, 96 h. The data set is classed as ADME, organism-based.
Data set [18] relates to Rattus norvegicus. Kind of data set: Increase in liver weight in Wistar rat at 332 umol/kg/day administered through diet for 4 days. The format is ADME, organism-based. As to conditions: in vivo, po, 96 h.
Data set [19] deals with Rattus norvegicus. Briefly: Hypolipidemic activity in Wistar rat assessed as reduction in plasma cholesterol level at 332 umol/kg/day administered through diet for 4 days. The format is functional. As to conditions: 96 h. An outline of the steps: as §1
For data set [20], the system named is Rattus norvegicus. Kind of data set: Hypolipidemic activity in Wistar rat assessed as reduction in plasma triglyceride level at 332 umol/kg/day administered through diet for 4 days. The data set is classed as functional. As to conditions: 96 h. An outline of the steps:
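Young male Wistar rats, 170-190 g initial weight, six per group, fed drug mixed thoroughly into Purina Lab Chow ad libitum for the stated days; daily dose calculated from food consumption and body weight. Bled by cardiac puncture at end; plasma cholesterol and triglycerides by automated procedures, expressed as percent reduction versus simultaneous untreated controls; Student's t test.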

Data set [21] has as its system Rattus norvegicus. Kind of data set: Increase in liver weight in Wistar rat at 404 umol/kg/day administered through diet for 4 days. The data set is classed as ADME, organism-based. The settings on record: in vivo, po, 96 h.

A word on the inhibition in vivo: it is the relative decrease from the control value, in per cent. For the molecule `CCCCCCCCCCCCOc1ccc(C(=O)CC(=O)OC)cc1`, the Activity amounted to 24% in the data set on Rattus norvegicus [1], 22% in the data set with Rattus norvegicus [2], 32% in the data set with Rattus norvegicus [4] and 34% in the data set on Rattus norvegicus [8]. Further, the inhibition in vivo at 400 µmol/kg with Rattus norvegicus [3] came to 35%; in the data set with Rattus norvegicus [6] it was 84%. Moreover, the results for the inhibition in vivo at 406 µmol/kg in the data set with Rattus norvegicus [5] and with Rattus norvegicus [7] were 71% and 27%, respectively.
On to `CCCCCCCCCCCCCCOc1c(Cl)cc(C(=O)OC)cc1Cl`, for which, in the data set with Rattus norvegicus [9], the Activity came to 0%. In addition, the inhibition in vivo at 381 µmol/kg in the data set on Rattus norvegicus [10] was determined as 1%; with Rattus norvegicus [11] it was 73%.
Regarding `CCCCCCCCCCCCCCOc1ccc(C(=O)OC)cc1C(=O)OC`, the inhibition in vivo at 423 µmol/kg amounted to 7% in the data set with Rattus norvegicus [12] and 10% in the data set with Rattus norvegicus [13]. Besides, in the data set on Rattus norvegicus [14], the Activity amounted to 0%.
`CCCCCCCCCCCCCCOc1ccco1`: the inhibition in vivo at 524 µmol/kg with Rattus norvegicus [15] and with Rattus norvegicus [16] was 0% throughout. Also, in the data set on Rattus norvegicus [17], the Activity was determined as 1%.
`CCCCCCCCCCCCCCOc1cc(C(=O)OC)cc(C(=O)OC)c1` had an Activity in the data set on Rattus norvegicus [18] of 0%. Further, the inhibition in vivo at 332 µmol/kg in the data set on Rattus norvegicus [19] was determined as 5%; in the data set with Rattus norvegicus [20] it was 39%.
The molecule `CCCCCCCCCCCCCCCCSc1ccc(C(=O)O)cc1` returned an Activity in the data set on Rattus norvegicus [21] of 6%.

(Values after ChEMBL document CHEMBL3272012, “5-(Tetradecyloxy)-2-furancarboxylic acid and related hypolipidemic fatty acid-like alkyloxyarylcarboxylic acids” (J Med Chem, 1977).)
